High-throughput results as filed in PubChem.
Hits are enriched below; roughly 3.8% of the tested compounds scored in any of these assays.
Hep lipid drop – modulators of hepatic lipid droplet formation; AML12 mouse hepatocytes, oleate lipid droplets, BODIPY imaging; inhibition, % at 6.5 µM; actives 0.4% (n = 240,000);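 active = lipid droplet intensity inhibited by at least 50%, with more than 500 cells counted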
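Assay system: AML12 hepatocytes (mouse); Probe or stimulus: oleic acid at 100 µM to induce lipid droplet formation; Dosing: compound at 6.5 µM only; Schedule: compound with oleate, overnight; Detection: fluorescence imaging, 20x objective, two fields per well; Measure: % inhibition of lipid droplet signal.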
RGS4 pot – RGS4 potentiation or activation; actives 0.92% (n = 310,000); AID 463111; HEK293 M3R/inducible RGS4, carbachol calcium flux Fluo4; stronger effect = lower value; B-score at 10 µM;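 active = B-score of the integrated calcium signal more than 4 SD below the library mean, with starting fluorescence not abnormally high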;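 note: negative B-score means reduced calcium response which marks RGS4 activation or potentiation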
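System: HEK293 FlpIn-TREx cells, stable M3R, doxycycline-inducible RGS4. Timing: overnight RGS4 induction, 30 min dye load 37 °C, 20 min compound RT. Also added: carbachol, ECmax concentration. Measured by: Fluo4 fluorescence kinetic imaging of calcium. Evaluation: integrated calcium ratio converted to B score.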
RGS4 inh – human RGS4 inhibition; P49798; B-score at 10 µM; actives 0.45% (n = 310,000); HEK293 M3R/RGS4 inducible, Fluo-4 calcium flux; stronger effect = higher value; triggered by carbachol at its EC20;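 active = B-score, a plate-corrected calcium signal, over three deviations above library mean, with baseline fluorescence within five deviations of library mean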;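 note: RGS4 expression induced by doxycycline in cells with stable M3 receptor; B-score is computed from the integrated fluorescence ratio over baseline after carbachol; higher B-score means a larger calcium signal and so more RGS4 inhibition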
Target sequence (P49798 whole entry, looked up): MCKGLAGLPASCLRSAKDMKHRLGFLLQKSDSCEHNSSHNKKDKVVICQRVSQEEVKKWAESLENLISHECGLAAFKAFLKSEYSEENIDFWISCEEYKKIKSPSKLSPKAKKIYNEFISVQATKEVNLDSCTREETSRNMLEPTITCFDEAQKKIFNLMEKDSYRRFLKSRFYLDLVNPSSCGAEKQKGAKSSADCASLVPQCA
MrgX1 agonist – human MrgX1 receptor agonism, primary screen; Q96LB2; actives 0.44% (n = 310,000); B-score at 10 µM; MrgX1-HEK293 cells, Fluo-4 calcium fluorescence, agonist mode; stronger effect = higher value;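 active = calcium response B-score plate-corrected fluorescence ratio at least 3 library SD, with starting fluorescence B-score inside 5 SD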
Target sequence (Q96LB2 whole entry, looked up): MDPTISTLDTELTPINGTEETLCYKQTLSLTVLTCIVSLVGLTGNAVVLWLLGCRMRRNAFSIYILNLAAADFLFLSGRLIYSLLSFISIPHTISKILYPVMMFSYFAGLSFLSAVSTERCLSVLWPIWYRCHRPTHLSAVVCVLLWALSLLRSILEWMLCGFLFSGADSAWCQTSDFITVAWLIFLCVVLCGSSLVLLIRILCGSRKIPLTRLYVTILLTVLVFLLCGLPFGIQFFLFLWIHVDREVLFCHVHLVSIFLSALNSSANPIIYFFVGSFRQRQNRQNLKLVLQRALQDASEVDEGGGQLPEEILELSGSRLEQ
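times = overnight plating, then 30 min 37 °C plus 30 min room-temperature dye loading | assay system = stable human MrgX1 HEK293 cell line | input = fifteen thousand cells per well | signal = kinetic calcium dye fluorescence, Fluo-4 NW | dosing = compound delivered in addition one of three | read-out = B-scored fluorescence response ratio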
MrgX1 PAM – human MrgX1 positive allosteric modulation, primary screen. MrgX1-HEK293, Fluo-4 calcium flux, FDSS; stronger effect = higher value. AID 588675. B-score at 10 µM. Q96LB2. actives 0.63% (n = 310,000);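 active = plate-corrected calcium response at least 3 library SD above typical, normal starting fluorescence, not activating the receptor alone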;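 note: compound read alongside a low EC10 to EC30 dose of BAM8-22 agonist; peak minus trough fluorescence over baseline measured at the second addition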
MrgX1 antag – human MrgX1 receptor antagonism, primary screen; AID 588676; MRGX1-HEK293 calcium flux, Fluo-4, BAM8-22 antagonism; stronger effect = lower value; actives 1.3% (n = 310,000); B-score at 10 µM;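 active = calcium-response B-score plate-corrected more than 3 library SD below zero, starting fluorescence within 5 deviations, no agonist response on first addition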;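 note: peak minus trough fluorescence over baseline after final BAM8-22 challenge near maximal dose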
* marks the source's active call; other numbers are inactive results; i = inactive; ? = inconclusive; . = no result shown.

SMILES	Hep lipid drop	RGS4 pot	RGS4 inh	MrgX1 agonist	MrgX1 PAM	MrgX1 antag
O=C(Oc1ccc(-c2nnco2)cc1)N(c1ccccc1)c1ccccc1	20	i	i	i	i	i
Cc1nc2ccsc2c(=O)n1-c1ccc(Cl)cc1	-2	i	i	i	i	i
COc1cccc2c1OCC(C(=O)OCc1cccnc1)=C2	3	i	i	29*	i	i
CCn1c(=O)c(C(=O)NNC(=O)c2ccccc2)c(O)c2ccccc21	-3	i	i	30*	i	i
CCC1(c2ccc(Cl)cc2)NC(=O)N(Cc2ccc(C(=O)OC)cc2)C1=O (configuration not stated)	2	i	i	i	i	i
C/C(=N/NC(=O)c1ccc(C(C)(C)C)cc1)c1ccccn1	.	i	8.5*	i	i	i
Cc1ccc(NCC(O)C(O)C(O)CO)cc1C (configuration not stated)	8	i	i	i	i	i
COc1ccc(OC)c(NC(=O)COC(=O)CCCN2C(=O)c3ccccc3C2=O)c1	0	i	i	i	i	-9*
COC(=O)c1sc(-c2ccc(Cl)cc2)cc1NC(=O)c1ccccc1C(=O)O	7	i	i	i	i	i
O=C(Nc1ccccc1)C1=C[C@H](C2CCCCC2)C[C@H](OCc2ccc(CO)cc2)O1	-32	i	i	i	i	i
Cc1nn(-c2ccc(Cl)cc2)c(Cl)c1/C=N/NC(=O)c1ccc(NS(=O)(=O)c2cccs2)cc1	.	i	i	i	13*	i
CCc1ccccc1NC(=S)N1N=CCC1c1ccccc1 (configuration not stated)	-2	i	i	37*	i	i
Cc1ccc2cc(CN(CCc3ccccc3)C(=S)NCCCN(C)C)c(=O)[nH]c2c1	.	i	i	i	6.6*	i
CCOC(=O)c1c(N2C(=O)Nc3ccccc3N2O)sc2c1CCCC2	21	i	i	37*	i	i
CN1CCCN(C(=O)c2cc(-c3ccc(Cl)c(Cl)c3Cl)nc3ccccc23)CC1	1	i	i	41*	i	i
COc1ccc(/C=N/Nc2nc(C)cc(-c3ccccc3)n2)cc1OC	4	-7.3*	i	i	i	i
CCOCCCNC(=O)C(Cc1ccccc1)NS(=O)(=O)c1ccc2c(c1)c(=O)n(C)c(=O)n2C (configuration not stated)	-28	i	i	i	i	-5.8*
CCOc1ccc(NC(=O)c2ccc(NS(=O)(=O)c3cccs3)cc2)cc1	14	i	i	i	i	i
Cc1ccc(C)c(-n2c3nc(=O)[nH]c(=O)c-3cc3cc([N+](=O)[O-])ccc32)c1	?	.	.	34*	i	i
CC1Cc2ccccc2N1C(=O)CSc1nc2c(c(=O)n(C)c(=O)n2C)n1Cc1ccccc1 (configuration not stated)	.	-7.2*	i	i	i	i
Cc1cc(C(=O)Nc2ccc(N3CCOCC3)c3nonc23)ccc1[N+](=O)[O-]	-4	i	i	i	i	i
Cc1ccccc1C(=O)NC1CCN(CC(=O)NCc2ccccc2)CC1	-1	i	i	i	i	i
Cc1cccc(C)c1NC(=O)C1CCCN1C(=O)Nc1cccc(F)c1 (configuration not stated)	-1	i	i	i	i	i
CCC(C)/C(C)=N/NC(=O)c1ccc(COc2ccc(Cl)c(C)c2)cc1 (configuration not stated)	-27	.	.	i	10*	i
COC(=O)C1NC(=O)N2C(C(=O)OC)C(C)(C)S[C@H]12 (some centres not stated)	.	i	i	i	i	i
SMILES	Hep lipid drop	RGS4 pot	RGS4 inh	MrgX1 agonist	MrgX1 PAM	MrgX1 antag
CC(C)c1cccc(OCCN2CCCC2)c1	-1	i	i	i	i	i
CCOC(=O)c1c(-c2cccc([N+](=O)[O-])c2)csc1NC(=O)C1CC1	.	-7.7*	i	i	i	i
Cn1ccnc1C(=O)c1cc(SCC(=O)NC2CC2)nc2ccccc12	2	i	i	i	i	i
CCCN1C(=O)/C(=C/C=C2\N(CC)c3ccccc3C2(C)C)SC1=S	.	i	i	i	12*	i
COC(=O)C1CCN(S(=O)(=O)c2ccc(NC(C)=O)cc2)CC1	0	i	i	i	i	i
CCCC(=O)N(c1ccc(OCC)cc1)S(=O)(=O)c1ccc2c3c(cccc13)C(=O)N2C	-10	i	i	i	i	i
CC(=O)OCC1O[C@@H](O[C@@H]2C[C@H]3C(C)(C)[C@H](OC(C)=O)CC[C@]3(C)[C@H]3CC[C@]45C[C@]4(CC[C@H]5[C@@H](C)C[C@@H](O)[C@H](O)C(C)(C)O)[C@@]32C)[C@H](O)[C@@H](O)[C@@H]1O (some centres not stated)	3	i	i	42*	i	i
CCOC(=O)c1cnc2c(C)c(Cl)ccc2c1NCCCN1CCOCC1	-3	i	i	i	9.1*	i
Clc1ccccc1/C=N/c1cc(-c2ccccc2)nn1-c1ccccc1	.	i	i	i	i	-4.9*
COCCCNCCOc1ccc(C(C)(C)c2ccccc2)cc1	-2	-7.8*	i	i	i	i
OC1(C#CCN2CCCC2)CCCCC1	31	i	i	i	i	i
CCN(CC)CCCN=Cc1c(-c2ccccc2)[nH]n(-c2nc3ccccc3s2)c1=O	-5	i	i	i	i	i
COc1ccc2c(c1)C=C(CN1CCN(C3CCCC3)C(CCO)C1)CO2 (configuration not stated)	4	-7*	i	i	i	i
CC1CCC(NC(=O)CCN2C(=O)C3C4C=CC(C4)C3C2=O)CC1 (configuration not stated)	20	i	i	i	i	i
Cc1ccc(-n2c(CSc3nc(C)cc(C)n3)nnc2SCC(=O)NCc2ccco2)cc1	.	i	i	i	i	-6.6*
O=C1NC2(CCCCCC2)Oc2ccccc21	-3	i	i	i	i	i
COc1ccc(CNC(=O)C(c2ccc(C)o2)N(Cc2cccs2)C(=O)Cc2cccs2)cc1 (configuration not stated)	-2	i	i	i	i	i
CCn1c(CC(=O)Nc2ccc(C)cc2)nnc1SCC(=O)NCCc1ccccc1	.	i	i	i	i	-5.5*
CC[n+]1ccccc1/C=C1\Sc2ccc(C)cc2N1C	.	i	i	i	i	-8.4*
CCOc1ccc(C2=Nc3ccccc3C(c3ccc(N4CCOCC4)cc3)=NN2)cc1	.	i	i	i	i	i
C1=C(c2ccccc2)Nc2ncnn2C1c1ccccc1 (configuration not stated)	.	i	i	i	8.2*	i
